Published values gathered from unrelated publications.
Protocols differ between the studies behind these lines.
Target: Serine/threonine-protein kinase WNK4 (WNK4, Homo sapiens, UniProt Q96J92)

`C=CC(=O)N1CCC(C(=O)NCC(=O)N2CCN(c3nc(-c4cnc(N)nc4C(F)F)nc(N4CCOCC4)n3)CC2)CC1` gave a remaining binding of 92% (binding; competition with immobilised ligand; 1 µM).
For `Cc1nc(Cc2cccc(C(F)(F)F)c2)sc1-c1ccc(C(N)=O)nc1`, the remaining binding was 100% (cell-free assay; competition with immobilised ligand; 1 µM).
`O=C(c1ccc(Nc2ncc(Cl)c(-c3ccc(Cl)s3)n2)cc1)N1CCC(N2CCCC2)CC1` gave a remaining binding of 100% (binding; competition with immobilised ligand; 1 µM).
`CC1=C(C#N)[C@@H](c2ccc3[nH]nc(C)c3c2)C(C#N)=C(c2ccc(Cl)cc2)N1` gave a remaining binding of 100% (cell-free assay; competition with immobilised ligand; 1 µM).
`O=C(Nc1c[nH]nc1C(=O)NC1CCNCC1)c1cc(F)cc(F)c1` gave a remaining binding of 100% (binding; competition with immobilised ligand; 1 µM).
`Nc1ncc2c(n1)-c1c([nH]c3ccc(C#CC4CC4)cc13)CCCC2` gave a remaining binding of 79% (binding; competition with immobilised ligand; 1 µM).
`O=C(NCCCN1CCOCC1)c1ccc(Nc2ncc(Cl)c(-c3ccc(Cl)s3)n2)cc1` gave a remaining binding of 99% (binding; competition with immobilised ligand; 1 µM).
For `COc1cnc(Nc2cccc(S(N)(=O)=O)c2)nc1N1CCN(c2ccccc2)CC1`, the remaining binding was 82% (binding; competition with immobilised ligand; 1 µM).
`CC(=O)N1CCC(c2ccc(C(=O)NC(=N)N)cc2C(F)(F)F)CC1` gave a remaining binding of 100% (cell-free assay; competition with immobilised ligand; 1 µM).
`CN(C)c1ncc(F)c(-c2cnn3ncccc23)n1` has a remaining binding of 91% (binding; 1 µM).
With `O=C(c1ccc(Nc2ncc(Cl)c(-c3cc4ccccc4s3)n2)cc1)N1CCC(N2CCCC2)CC1` the remaining binding was 86% (binding; competition with immobilised ligand; 1 µM).
`N[C@H]1CCN(c2nccc(-c3cnn4ncccc34)n2)C1` has a remaining binding of 84% (binding; 1 µM).
For `O=C(Nc1ccc(Oc2ccc(F)cc2)cc1)N1CCc2ncccc2[C@H]1c1ccc(F)cc1`, the remaining binding was 85% (cell-free assay; competition with immobilised ligand; 1 µM).
The remaining binding of `C[C@@H]1CCN(c2nccc(-c3cnn4ncccc34)n2)C1` is reported as 100% (binding; 1 µM).
The remaining binding of `Cc1nc(N2CC[C@@H](O)C2)ncc1-c1cc(C(F)(F)F)cc2[nH]ncc12` is reported as 95% (binding; competition with immobilised ligand; 1 µM).
With `c1cnn2ncc(-c3ccnc(N4CCC45COC5)n3)c2c1` the remaining binding was 64% (binding; 1 µM).
With `c1cncc(-c2cccc(Nc3nccc(NC4CCCCC4)n3)c2)c1` the remaining binding was 100% (binding; competition with immobilised ligand; 10 µM).
With `CN(c1nccc(-c2cnn3ncccc23)n1)C1CC1` the remaining binding was 100% (binding; 1 µM).
The remaining binding of `CSc1cccnc1N1CCN(Cc2nc3ccccc3[nH]2)CC1` is reported as 91% (cell-free assay; competition with immobilised ligand; 1 µM).
`F[C@@H]1CCN(c2nccc(-c3cnn4ncccc34)n2)C1` has a remaining binding of 91% (binding; 1 µM).
The remaining binding of `C[C@@H](c1ccc(-n2cnc3c(N)ncnc32)cc1)N1CCc2nn(C)c(Cc3ccccc3)c2C1=O` is reported as 75% (binding; competition with immobilised ligand; 0.1 µM).
